Rce1 inhib = blocks yeast Ras-converting enzyme. Q03530. yeast membranes, quenched prenylated peptide cleavage fluorescence. calls only. hit rate 0.27% among 290,000;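 active = fall in fluorescence gain of 50% or more versus controls, with final raw signal at or below 3038400; inconclusive = same 50% fall but final raw signal above 3038400; inactive = fall in fluorescence gain under 50%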
Target sequence (Q03530 whole entry, looked up): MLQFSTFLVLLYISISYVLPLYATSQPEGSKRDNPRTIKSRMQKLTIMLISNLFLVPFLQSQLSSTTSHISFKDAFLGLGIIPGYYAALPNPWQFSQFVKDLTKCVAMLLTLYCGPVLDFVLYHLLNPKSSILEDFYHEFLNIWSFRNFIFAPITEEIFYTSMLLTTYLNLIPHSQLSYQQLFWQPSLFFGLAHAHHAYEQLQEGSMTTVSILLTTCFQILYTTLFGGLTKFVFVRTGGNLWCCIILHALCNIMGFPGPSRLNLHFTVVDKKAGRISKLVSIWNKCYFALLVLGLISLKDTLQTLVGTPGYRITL
CAL PDZ FP-1 = CAL PDZ (human) peptide binding inhibition. hit rate 0.92% among 300,000. inhibition, % at 24.9 µM. purified CAL PDZ, TMR-peptide fluorescence polarization, 1 h;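 active = mean inhibition of at least 30% with at least half of replicates also reaching 30%; inconclusive = no clear call, values can overlap the other calls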
AI-2 QS modul = Vibrio harveyi AI-2 quorum sensing modulation | hit rate 0.4% among 300,000 | activity change, % at 7.5 µM | AID 2094 | Vibrio harveyi JMH597 AI-2 luminescence/OD600 ratio, 9 h; stronger effect = lower value; strain lacks LuxN and CqsS sensors; 0 = neutral-control median; in the data active = activity change below about -75%, passing the limit was not always enough; inconclusive = no clear call, values can overlap the other calls;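 also: luminescence divided by OD600 gain over 9 h not by final OD600 alone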
CAL PDZ FP-2 = inhibitors of human CAL PDZ peptide binding; Q9HD26; purified CAL PDZ, TMR-peptide fluorescence polarization, 1 h; inhibition, % at 20 µM; hit rate 0.02% among 330,000; AID 504414;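 active = highest replicate inhibition of at least 40%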
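Test system: purified CerCALP PDZ construct; Compound dosing: one concentration, 20 µM compound; Also added: TMR-labelled reporter peptide T*-PRC34 bound in PDZ groove; Read-out: inhibition from polarization loss; Controls: unlabelled peptide and DMSO controls; Signal: FP readout, S and P plane fluorescence; Incubation: 1 h at RT.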
ARNT-TACC3 inh = disruptors of human ARNT/TACC3 interaction. Q9Y6A5. AlphaScreen His-ARNT PAS-B/GST-TACC3 binding, luminescence; TACC3 fragment carries E629A point mutation. inhibition, % at 9.99 µM. hit rate 0.66% among 390,000;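 active = mean inhibition of replicates at least 50% and at least half of replicates each reaching 50%; inconclusive = half or more replicates reach 50% but mean below 50%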
Large screens that a line does not name were inactive. Only some compounds are listed: those with a hit (about 1.7% of all), similar ones and a draw of the others.

CC1(C)Oc2ccc3ccc(=O)oc3c2/C(=C/NNC(N)=S)C1=O	ARNT-TACC3 inh 75.3
COc1ccc(S(=O)(=O)NCC(=O)N(CC(=O)NCc2ccccc2)Cc2ccco2)cc1	none
O=C(COc1ccc(Cl)cc1Cl)Nc1nnc(C2=COCCO2)o1	none
COC(=O)CN1C(=O)NC2(CCCc3ccccc32)C1=O (centres undefined)	none
COc1cccc(CNC(=O)C(C)n2ccc3cc(S(=O)(=O)N4CCCCCC4)ccc32)c1 (centres undefined)	none
COc1ccc(-c2cc(C(=O)Nc3ccc(S(=O)(=O)Nc4onc(C)c4C)cc3)c3ccccc3n2)cc1OC	none
COc1cc(OC)c(OC)cc1/C=N/NC(=O)CC1C(=O)NN=C1C (centres undefined)	CAL PDZ FP-1 36
Cc1cccc(C)c1NC(=O)NCCCN1CCN(c2ccccc2)CC1	CAL PDZ FP-1 51
CCN(CC)S(=O)(=O)c1cc(OC)ccc1N=Nc1ccc(O)c2ncccc12	ARNT-TACC3 inh 48
CSC(=S)N/N=C/c1ccc(Br)cc1	none
CCOC(=O)C1CCN(c2c(NCCN(CC)c3ccccc3)c(=O)c2=O)CC1	CAL PDZ FP-1 54.2
O=C(NCc1ccc(Cl)cc1)C1CCN(S(=O)(=O)N2CCOCC2)CC1	none
CCn1cc(C(=O)NCCN(C)C)c(=O)c2cc(F)c(N3CCN(C)CC3)cc21	Rce1 inhib active
Cc1cc(N/N=C/c2ccc(O)c(C)c2O)nc(-c2ccccc2O)n1	Rce1 inhib active (no result: ARNT-TACC3 inh)
COc1ccc(CN(C(=O)c2ccco2)c2ccc(C)c(C)c2)cc1	CAL PDZ FP-1 30.9
Cc1cc(C)cc(C(=O)Nc2nc3ccccc3[nH]2)c1	none
Cc1ccc(/C=N/n2c(-c3ccccn3)n[nH]c2=S)o1	ARNT-TACC3 inh 91
Cc1cccc(-c2nc(S(=O)(=O)c3ccccc3)c(N3CCOCC3)o2)c1	none
CCOc1ccc(NC(=O)c2ccc(NC(=O)c3cn4c5c(c(N6CCN(C)CC6)c(F)cc5c3=O)OCC4C)cc2)cc1 (centres undefined)	none
COc1ccc(NC(=O)c2cc(S(=O)(=O)N3CCOCC3)cn2C)c(OC)c1	none
COc1ccc(S(=O)(=O)N(C(C)=O)c2ccc3oc(=O)sc3c2)cc1	CAL PDZ FP-1 89
CNC[C@@H]1OCCCC[C@@H](C)Oc2ccc(NC(=O)NC(C)C)cc2C(=O)N([C@H](C)CO)C[C@H]1C	none (no result: Rce1 inhib, CAL PDZ FP-1, AI-2 QS modul, CAL PDZ FP-2)
CC1CCN(S(=O)(=O)c2ccc(C(=O)Nc3ncccc3O)cc2)CC1	none
CCOC(=O)c1ccc(NC(=S)Nc2cccc(C)n2)cc1	none (no result: CAL PDZ FP-1)
O=C(NCC1CCCCC1)c1cccnc1	CAL PDZ FP-1 43
O=C(COC(=O)c1ccco1)NNC(=O)c1ccc(Cl)cc1	none (no result: Rce1 inhib, AI-2 QS modul)
O=C(CCNC(=O)c1ccc([N+](=O)[O-])cc1)NC1CCCc2ccccc21 (centres undefined)	none (no result: Rce1 inhib, AI-2 QS modul)
O=C(NCc1ccccn1)NC12CC3CC(CC(C3)C1)C2	CAL PDZ FP-1 76.1
Cc1[nH]c(=O)[nH]c(=O)c1/C=N/NC(=O)[C@@H](NC(=O)OC(C)(C)C)C(C)C	ARNT-TACC3 inh 47
COC(=O)CNC(=O)CN1C(=O)NC2(CCCc3ccccc32)C1=O (centres undefined)	CAL PDZ FP-1 39
CCS(=O)(=O)Nc1ccc2c(c1)C(=O)N(C)C[C@@H](OC)[C@@H](C)CN(C(=O)CN(C)C)[C@H](C)CO2	none (no result: Rce1 inhib, CAL PDZ FP-1, AI-2 QS modul, CAL PDZ FP-2)
Cc1ccc(NC(=O)CN2C(=O)NC3(CCc4ccccc43)C2=O)cc1 (centres undefined)	AI-2 QS modul -90
COC(=O)c1cn(NC(=O)Cc2cccc(OC)c2)c(=O)c2ccccc12	CAL PDZ FP-1 34
COc1cccc(/C=N/NC(=O)C(C)n2nc(C)c([N+](=O)[O-])c2C)c1O (centres undefined)	ARNT-TACC3 inh 88
O=C(COc1cc2oc(=O)c3c(c2cc1Cl)CCC3)NCC1CCC(C(=O)O)CC1 (centres undefined)	none
CCCC1Cc2nc(N3CCCCC3)c(C#N)cc2CO1 (centres undefined)	none (no result: CAL PDZ FP-1)
O=C(OC1CCCCC1)c1cc2ccccc2oc1=O	none
O=C(NNC(=O)C12CC3CC(CC(C3)C1)C2)c1ccco1	none (no result: ARNT-TACC3 inh)
Oc1c(CN2CCOCC2)cc(CN2CCOCC2)c(O)c1O	ARNT-TACC3 inh 13.3 (no result: Rce1 inhib, AI-2 QS modul)
O=C(NC(=S)NC1CCN(Cc2ccccc2)CC1)c1ccc(F)cc1	none
N/C(=N\OC(=O)CCCOc1ccccc1)c1ccncc1	none (no result: Rce1 inhib, ARNT-TACC3 inh)
CCCCNC(=O)Nc1ccccc1Br	none
CCOC(=O)/C(Sc1nc(-c2ccccc2)cc(-c2ccccc2)c1C#N)=C(\C)O	none (no result: ARNT-TACC3 inh)
O=C(CCCC1=NS(=O)(=O)c2ccccc2N1)NCCc1ccc(Cl)cc1	none
COc1ccc(OC)c(Cc2nnc(CCC(=O)N3CCCCC3)o2)c1	none
CCOC(=O)N1CCN(CC(=O)Nc2ccc([N+](=O)[O-])cc2C(=O)Nc2ccccc2F)CC1	none
COc1ccc(CCC(=O)Nc2cccc(Cl)c2)cc1	AI-2 QS modul -83
Cc1ccccc1/C=N/n1c(-c2ccccn2)n[nH]c1=S	ARNT-TACC3 inh 71
CC(C)[C@H](NC(=O)OC(C)(C)C)C(=O)N/N=C/c1ccc2nccnc2c1	CAL PDZ FP-1 70
c1ccc(-c2ccc(-c3cn4c(n3)CCC4)cc2)cc1	Rce1 inhib active
CC(C)CCN1CC(=O)N2[C@@H](Cc3c([nH]c4ccccc34)C2(C)C)C1=O	CAL PDZ FP-1 61
Cc1coc2c(C)c3oc(=O)c(CC(=O)N[C@@H](CC(C)C)C(=O)O)c(C)c3cc12	none
COc1ccc(NC(=S)N(CCCN2CCN(C)CC2)Cc2cccs2)cc1	ARNT-TACC3 inh 85 (no result: CAL PDZ FP-1)
COc1ccccc1N(CC(=O)N1CCN(c2ccccc2)CC1)S(=O)(=O)c1ccc(C)cc1	CAL PDZ FP-1 66
CC(=O)NC(=S)NNC(=O)CCc1ccccc1	AI-2 QS modul inconclusive
Cc1cc(C(=O)N[C@H](c2ccccc2)[C@@]2(C)C[C@@H]2[C@@H](C)C(=O)Nc2ccc3ccccc3c2)n(C)n1	Rce1 inhib active (no result: ARNT-TACC3 inh)
CC(Cc1cccnc1)NC(=O)c1ccccc1OC1CCN(S(C)(=O)=O)CC1 (centres undefined)	CAL PDZ FP-1 31
CCC(CC)NC(=O)COC(=O)c1ccc(OCC(=O)Nc2ccccc2OC)c(OC)c1	CAL PDZ FP-1 44
C#CCOCCOCCOCCNc1nc(N2CCN(C(=O)[C@H](Cc3ccc(O)cc3)n3cc([C@@H](N)C(C)CC)nn3)CC2)nc(N2CCN(C(=O)[C@H](CCCCN)n3cc([C@@H](N)CO)nn3)CC2)n1 (some centres undefined)	ARNT-TACC3 inh 46
Fc1cccc(/C=N/Nc2ncnc3nc[nH]c23)c1	ARNT-TACC3 inh 47.1 (no result: CAL PDZ FP-1)
CN1CC(c2ccccc2)Oc2ccccc2C1=S (centres undefined)	CAL PDZ FP-1 66.6
Nc1nnnn1/N=C/c1cccc(OCc2ccccc2Cl)c1	Rce1 inhib active
COc1cc2c(C#N)c(N3CCc4ccccc4C3)nc(N)c2c(N)n1	none
O=C(NC(=S)NNC(=O)c1ccccc1O)c1ccccc1	ARNT-TACC3 inh 55
c1cncc(-c2nnc(-c3cccnc3)nn2)c1	none
Cc1cc(C(=O)CN2C(=O)NC3(CCCCCC3)C2=O)c(C)n1C	none (no result: Rce1 inhib, AI-2 QS modul)
COc1ccccc1C(=O)N/N=C(\C)CC(=O)Nc1ccc(Cl)cn1	CAL PDZ FP-1 65

Compound activity deposited in PubChem BioAssay by Broad Institute.
